Measured values reported in ChEMBL document CHEMBL3085676, “Self-assembly to function: design, synthesis, and broad spectrum antimicrobial properties of short hybrid E-vinylogous lipopeptides” (J Med Chem, 2013).
Converted amounts (≈) assume the structure as drawn. The source made the active and inactive calls. The calls are words filed in the database; no cut-off is given here. Where a SMILES comes first, the peptide text is derived from it. The star is where a group is joined. Octanoyl = CCCCCCCC(=O)*

Test system: Escherichia coli
Assay: Antibacterial activity against Escherichia coli K-12 NCIM 2563 assessed as disruption of cell membrane at 50 uM after 1 hr by atomic force microscopic analysis
Format: functional, organism-based
Conditions: not given
Method in brief: (§1)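 E. coli grown in MHB and C. albicans in potato dextrose broth were pelleted and resuspended in deionized water. Cells incubated with 50 µM peptide at 37 °C for 1 h, dried 30 min at 25 °C on poly-L-lysine glass, and imaged by AFM in intermittent contact mode. Peptide-free cells served as control.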

Compound | Activity
CCCCCCCCCCCC(=O)N[C@@H](C)/C=C/C(=O)N[C@@H](CCCNC(=N)N)C(=O)N[C@@H](C)/C=C/C(=O)N[C@@H](CCCNC(=N)N)C(N)=O | Active
CCCCCCCC(=O)N[C@@H](CC(C)C)C(=O)N[C@@H](CCCCN)C(=O)N[C@H](C(=O)N[C@@H](CCCCN)C(N)=O)C(C)C (Octanoyl-LKVK-NH2) | Active

Test system: Klebsiella pneumoniae
Assay: Antibacterial activity against Klebsiella pneumoniae NCIM 2957 after 18 to 20 hrs by broth dilution assay
Format: functional
Conditions: not given
Method in brief: (§2)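 Two-fold serial dilutions in Mueller-Hinton broth, run in triplicate. Overnight 37 °C cultures diluted to 10⁶ CFU/mL and added 1:1 to the peptide, then incubated at 37 °C for 18-20 h. Growth was read as absorbance at 492 nm against no-peptide controls. MIC taken as the lowest concentration giving complete inhibition or killing. Reproducible across three independent triplicates.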

MIC [µg/mL] | Compound
6.25 (≈ 8.85 µM) | CCCCCCCCCCCC(=O)N[C@@H](C)/C=C/C(=O)N[C@@H](CCCNC(=N)N)C(=O)N[C@@H](C)/C=C/C(=O)N[C@@H](CCCNC(=N)N)C(N)=O
> 100 | CCCCCCCC(=O)N[C@@H](CC(C)C)C(=O)N[C@@H](CCCCN)C(=O)N[C@H](C(=O)N[C@@H](CCCCN)C(N)=O)C(C)C (Octanoyl-LKVK-NH2)

Test system: Saccharomyces cerevisiae
Assay: Antifungal activity against Saccharomyces cerevisiae NCIM 3454 after 48 to 72 hrs
Format: functional
Conditions: not given
Method in brief: (§3)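 Peptide in water was serially diluted two-fold in potato dextrose broth and mixed 1:1 with yeast suspension at 2×10³ CFU/ml. Incubated at 25 °C for 48-72 h, with growth read as absorbance at 620 nm against a peptide-free culture. MIC was the lowest concentration giving complete growth inhibition. Run in triplicate.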

MIC [µg/mL] | Compound
3.12 (≈ 4.42 µM) | CCCCCCCCCCCC(=O)N[C@@H](C)/C=C/C(=O)N[C@@H](CCCNC(=N)N)C(=O)N[C@@H](C)/C=C/C(=O)N[C@@H](CCCNC(=N)N)C(N)=O
> 100 | CCCCCCCC(=O)N[C@@H](CC(C)C)C(=O)N[C@@H](CCCCN)C(=O)N[C@H](C(=O)N[C@@H](CCCCN)C(N)=O)C(C)C (Octanoyl-LKVK-NH2)

Test system: not listed separately
Assay: Hemolytic activity in human RBC after 1 hr
Format: ADME, cell-based
Conditions: erythrocyte
Method in brief: (§4)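 Fresh EDTA-collected human RBCs washed four times in Tris-buffered saline (10 mM Tris, 150 mM NaCl, pH 7.2) and used at 4% v/v, mixed 1:1 with two-fold serially diluted peptide (top 100 µg/ml before mixing). Incubated at 37 °C for 1 h and centrifuged; supernatant hemoglobin read at 540 nm. Buffer and 1% Triton-X served as negative and positive controls. Percent hemolysis = (A−A_N)/(A_P−A_N)×100. Run in duplicate.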

Compound | HD10 [µg/mL]
CCCCCCCCCCCC(=O)N[C@@H](C)/C=C/C(=O)N[C@@H](CCCNC(=N)N)C(=O)N[C@@H](C)/C=C/C(=O)N[C@@H](CCCNC(=N)N)C(N)=O | 22

Test system: Candida albicans
Assay: Antifungal activity against Candida albicans NCIM 3471 after 48 to 72 hrs
Format: functional
Conditions: not given
Method in brief: as §3

MIC [µg/mL] | Compound
3.12 (≈ 4.42 µM) | CCCCCCCCCCCC(=O)N[C@@H](C)/C=C/C(=O)N[C@@H](CCCNC(=N)N)C(=O)N[C@@H](C)/C=C/C(=O)N[C@@H](CCCNC(=N)N)C(N)=O
> 100 | CCCCCCCC(=O)N[C@@H](CC(C)C)C(=O)N[C@@H](CCCCN)C(=O)N[C@H](C(=O)N[C@@H](CCCCN)C(N)=O)C(C)C (Octanoyl-LKVK-NH2)

Test system: Nakaseomyces glabratus
Assay: Antifungal activity against Candida glabrata NCIM 3237 after 48 to 72 hrs
Format: functional
Conditions: not given
Method in brief: as §3

MIC [µg/mL] | Compound
6.25 (≈ 8.85 µM) | CCCCCCCCCCCC(=O)N[C@@H](C)/C=C/C(=O)N[C@@H](CCCNC(=N)N)C(=O)N[C@@H](C)/C=C/C(=O)N[C@@H](CCCNC(=N)N)C(N)=O
> 100 | CCCCCCCC(=O)N[C@@H](CC(C)C)C(=O)N[C@@H](CCCCN)C(=O)N[C@H](C(=O)N[C@@H](CCCCN)C(N)=O)C(C)C (Octanoyl-LKVK-NH2)

Test system: Salmonella typhimurium
Assay: Antibacterial activity against Salmonella typhimurium NCIM 2501 after 18 to 20 hrs by broth dilution assay
Format: functional, Salmonella enterica subsp. enterica serovar Typhimurium
Conditions: Salmonella enterica
Method in brief: as §2

MIC [µg/mL] | Compound
3.12 (≈ 4.42 µM) | CCCCCCCCCCCC(=O)N[C@@H](C)/C=C/C(=O)N[C@@H](CCCNC(=N)N)C(=O)N[C@@H](C)/C=C/C(=O)N[C@@H](CCCNC(=N)N)C(N)=O
> 100 | CCCCCCCC(=O)N[C@@H](CC(C)C)C(=O)N[C@@H](CCCCN)C(=O)N[C@H](C(=O)N[C@@H](CCCCN)C(N)=O)C(C)C (Octanoyl-LKVK-NH2)

Test system: Pseudomonas aeruginosa
Assay: Antibacterial activity against Pseudomonas aeruginosa NCIM 5029 after 18 to 20 hrs by broth dilution assay
Format: functional
Conditions: not given
Method in brief: as §2

MIC [µg/mL] | Compound
3.12 (≈ 4.42 µM) | CCCCCCCCCCCC(=O)N[C@@H](C)/C=C/C(=O)N[C@@H](CCCNC(=N)N)C(=O)N[C@@H](C)/C=C/C(=O)N[C@@H](CCCNC(=N)N)C(N)=O
> 100 | CCCCCCCC(=O)N[C@@H](CC(C)C)C(=O)N[C@@H](CCCCN)C(=O)N[C@H](C(=O)N[C@@H](CCCCN)C(N)=O)C(C)C (Octanoyl-LKVK-NH2)

Test system: Escherichia coli
Assay: Antibacterial activity against Escherichia coli K-12 NCIM 2563 after 18 to 20 hrs by broth dilution assay
Format: functional
Conditions: not given
Method in brief: as §2

MIC [µg/mL] | Compound
12.5 (≈ 17.7 µM) | CCCCCCCCCCCC(=O)N[C@@H](C)/C=C/C(=O)N[C@@H](CCCNC(=N)N)C(=O)N[C@@H](C)/C=C/C(=O)N[C@@H](CCCNC(=N)N)C(N)=O
> 100 | CCCCCCCC(=O)N[C@@H](CC(C)C)C(=O)N[C@@H](CCCCN)C(=O)N[C@H](C(=O)N[C@@H](CCCCN)C(N)=O)C(C)C (Octanoyl-LKVK-NH2)

Test system: Staphylococcus aureus
Assay: Antibacterial activity against Staphylococcus aureus NCIM 5021 after 18 to 20 hrs by broth dilution assay
Format: functional
Conditions: not given
Method in brief: as §2

MIC [µg/mL] | Compound
6.25 (≈ 8.85 µM) | CCCCCCCCCCCC(=O)N[C@@H](C)/C=C/C(=O)N[C@@H](CCCNC(=N)N)C(=O)N[C@@H](C)/C=C/C(=O)N[C@@H](CCCNC(=N)N)C(N)=O
> 100 | CCCCCCCC(=O)N[C@@H](CC(C)C)C(=O)N[C@@H](CCCCN)C(=O)N[C@H](C(=O)N[C@@H](CCCCN)C(N)=O)C(C)C (Octanoyl-LKVK-NH2)

Test system: not listed separately
Assay: Hemolytic activity in human RBC at 100 ug/ml after 1 hr
Format: ADME, cell-based
Conditions: erythrocyte
Method in brief: as §4

Compound | Activity
CCCCCCCC(=O)N[C@@H](CC(C)C)C(=O)N[C@@H](CCCCN)C(=O)N[C@H](C(=O)N[C@@H](CCCCN)C(N)=O)C(C)C (Octanoyl-LKVK-NH2) | Non-toxic

Test system: Candida albicans
Assay: Antifungal activity against Candida albicans NCIM 3471 assessed as disruption of cell membrane by atomic force microscopic analysis
Format: functional, organism-based
Conditions: not given
Method in brief: as §1

Compound | Activity
CCCCCCCCCCCC(=O)N[C@@H](C)/C=C/C(=O)N[C@@H](CCCNC(=N)N)C(=O)N[C@@H](C)/C=C/C(=O)N[C@@H](CCCNC(=N)N)C(N)=O | Active
CCCCCCCC(=O)N[C@@H](CC(C)C)C(=O)N[C@@H](CCCCN)C(=O)N[C@H](C(=O)N[C@@H](CCCCN)C(N)=O)C(C)C (Octanoyl-LKVK-NH2) | Active

Test system: Escherichia coli
Assay: Antibacterial activity against Escherichia coli NCIM 2065 after 18 to 20 hrs by broth dilution assay
Format: functional
Conditions: not given
Method in brief: as §2

MIC [µg/mL] | Compound
12.5 (≈ 17.7 µM) | CCCCCCCCCCCC(=O)N[C@@H](C)/C=C/C(=O)N[C@@H](CCCNC(=N)N)C(=O)N[C@@H](C)/C=C/C(=O)N[C@@H](CCCNC(=N)N)C(N)=O
> 100 | CCCCCCCC(=O)N[C@@H](CC(C)C)C(=O)N[C@@H](CCCCN)C(=O)N[C@H](C(=O)N[C@@H](CCCCN)C(N)=O)C(C)C (Octanoyl-LKVK-NH2)

Test system: Cryptococcus neoformans
Assay: Antifungal activity against Cryptococcus neoformans NCIM 3542 after 48 to 72 hrs
Format: functional
Conditions: not given
Method in brief: as §3

MIC [µg/mL] | Compound
12.5 (≈ 17.7 µM) | CCCCCCCCCCCC(=O)N[C@@H](C)/C=C/C(=O)N[C@@H](CCCNC(=N)N)C(=O)N[C@@H](C)/C=C/C(=O)N[C@@H](CCCNC(=N)N)C(N)=O
> 100 | CCCCCCCC(=O)N[C@@H](CC(C)C)C(=O)N[C@@H](CCCCN)C(=O)N[C@H](C(=O)N[C@@H](CCCCN)C(N)=O)C(C)C (Octanoyl-LKVK-NH2)
